Measured values taken from ChEMBL document CHEMBL4513216, “Probing the Open Global Health Chemical Diversity Library for Multistage-Active Starting Points for Next-Generation Antimalarials” (ACS Infect Dis, 2020).

Assay: Toxicity liver stage against HepG2, at 10uM
Assay type: cell-based
Parameters: test concentration 10 uM, cell line HepG2-A16-CD81EGFP
Conditions: human, HepG2-A16-CD81EGFP cells; read-out: INHIBITION
Method in brief: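 Uninfected HepG2-A16-CD81EGFP cells, 3 × 10^3 per well, 1536-well, plated on prespotted compound at 10 μM final, parasite-free screening media added to match infected plates; puromycin 10 μM positive, DMSO 0.5% negative; run in parallel with 48 h PbLuc assay at 37 °C, 5% CO2; viability by CellTiter-Glo luminescence, normalized to controls.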

| SMILES | cytotoxicity at 10 µM |
| --- | --- |
| CCOC(=O)c1nc(CC(=O)Nc2ccccc2)no1 | 6.96% |
| COCCn1cc(C(=O)Nc2nc3c(s2)CCC3)c2ccccc21 | 77.9% |
| CC(C)c1sc(Br)nc1C(=O)NCc1ccncc1 | 1.18% |
| COCCCN1CC2(CCCCN2C(=O)C2CCCCC2)CC1=O (stereo unspecified) | 12.2% |
| c1cnc(N2CC[C@@H]3[C@@H]2CCN3Cc2cccs2)nc1 | 3.91% |
| CNC(=O)N1CCC2(CC1)C(=O)N(C)c1c(F)cccc12 | -5.86% |
| CCN1C(=O)CC[C@@H]2[C@H]1CCN2C(=O)Cc1cccc(OC)c1 | 0.657% |
| COCC(=O)N1CCC(c2nc3ccc(N4CCOCC4)cn3n2)CC1 | 12% |
| CS(=O)(=O)N1C[C@@H]2COC[C@H](C(=O)Nc3cnccn3)[C@@H]2C1 | 14.6% |
| Cc1cccc(C)c1Nc1noc2c1CN(C(=O)c1ccnn1C)CC2 | 7.3% |
| Cc1ccnc(C2(C)CCCN2S(=O)(=O)c2ccccc2)n1 (stereo unspecified) | 0.435% |
| Cn1cc(C2=NOC(C(=O)NC3(c4ccccc4F)CCCC3)C2)cn1 (stereo unspecified) | -0.269% |
| CN1CCCC(c2cccc(-c3cccc(C(F)(F)F)c3)n2)C1 (stereo unspecified) | -6.47% |
| Nc1cc(CCC2CN(Cc3cccc(C(=O)O)c3)CCO2)ccn1 (stereo unspecified) | -1.17% |
| Cc1ccc(F)c(S(=O)(=O)N2CCCC2c2ccncc2)c1 (stereo unspecified) | 10.6% |
| CCN(CC1CC1)C(=O)NCc1nnc2n1CCC2 | -13.2% |
| Cc1ccc2c(c1)N(C(=O)c1c[nH]c(C)cc1=O)CC(C)O2 (stereo unspecified) | 23.6% |
| Cc1cc(NC(=O)c2ccc(N3CCOCC3)cc2)[nH]n1 | -28.5% |
| Cc1ccc(OCC(=O)Nc2cc(C(=O)O)cc(S(C)(=O)=O)c2)cc1C | -4.95% |
| Cc1ccc(CNCc2cc(Br)c3c(c2)OCO3)cc1 | 5.35% |
| O=C(CN1CCCC(c2ncc[nH]2)C1)NCCCN1CCCCCC1=O (stereo unspecified) | 6.66% |

| SMILES | cytotoxicity at 10 µM |
| --- | --- |
| CCOCCN1CCN(c2ccc(C#N)cn2)CC1 | -4.21% |
| Cc1nc(NCc2nncn2C2CC2)c2c(CC(C)C)csc2n1 | -5.57% |
| O=C(Nc1cccc(F)c1)NC1CCN(Cc2ccncc2)CC1 | -9.01% |
| CNC(=O)CC1CCN(C(=O)NCc2cn3c(C)cccc3n2)CC1 | 3.88% |
| Cc1ccc(S(=O)(=O)N2CCC(N3CCCCC3)CC2)cc1C | 8.95% |
| Cn1cc(CNC(=O)NCCOc2ccc(F)c(F)c2)cn1 | 2.13% |
| CC(C)(C)NC(=O)NC(=O)COc1nc(C(C)(C)C)no1 | -1.62% |
| CCc1nc(C)c(C(=O)N2CCCC(c3noc(C)n3)C2)s1 (stereo unspecified) | 5.82% |
| O=C(NCCCNC(=O)c1cccc(O)c1)Nc1ccc(Cl)cc1 | -3.79% |
| Cc1noc(CCCC(=O)N2CCCCC2c2nccs2)n1 (stereo unspecified) | -87.5% |
| O=C(c1ccc2nncn2c1)N1CCSC2(CCCCC2)C1 | -5.32% |
| Cc1cc(CN(CCO)c2ccccc2)on1 | -14.7% |
| CCn1c(CN(C)Cc2csc(C)n2)nc2cc(F)ccc21 | -47% |
| CNC(=O)CN(C)C(=O)c1cc2ccccc2cc1OC | 17.1% |
| COCCN(Cc1cccc(O)c1)CC1CC1 | 12.7% |
| CO[C@H]1CCN(C(=O)Cc2ccc(F)cc2)[C@H]1Cc1ccncc1 | 5.55% |
| COC[C@@H]1CC[C@H]2[C@H](CCN2S(=O)(=O)c2ccc(OC)cc2)O1 | 0.796% |
| Nc1ncc(-c2ccc(NC(=O)[C@@H]3CCCCN3)cc2)cn1 | -4.44% |
| O=C(Cc1cn2ccsc2n1)N1CCOCC(O)(CN2CCCC2)C1 (stereo unspecified) | -3.36% |
| Fc1ccccc1CC1CCN(Cc2ccccn2)CC1 | 2.25% |
| CN(CCN1CCCC1)c1nccc(N2CCN[C@H]3CS(=O)(=O)C[C@H]32)n1 | -8.93% |

| SMILES | cytotoxicity at 10 µM |
| --- | --- |
| Cc1ccc(-c2nnc(CN3CCCC(O)(CO)CC3)o2)n1C (stereo unspecified) | -2.4% |
| CCCOc1ccc(Cl)cc1CNc1ncnc2oc(C)nc12 | 9.98% |
| Cc1cccc(OC2CN(C(=O)c3cnn(C)c3)C2)c1 | -2.92% |
| CN1CCCCCC1C(=O)N1CCCN(c2ccccc2)CC1 (stereo unspecified) | -6.56% |
| C[C@@H]1CN(S(=O)(=O)c2ccc(F)cc2F)C[C@]1(C)O | -3.36% |
| CC(C)CC(C)NC1CCN(c2ccc(-c3cscn3)cc2)CC1 (stereo unspecified) | -50.6% |
| CCCOC(=O)NCCC1CN(c2cnn(C)c(=O)c2)CCO1 (stereo unspecified) | 5.31% |
| O=C(CN1CCNC1=O)N1CCc2nnc(-c3ccccc3)n2CC1 | -46.1% |
| CN1CCN(C)C2(CCN(Cc3ccc(C4CCCO4)s3)CC2)C1 (stereo unspecified) | -11.7% |
| Nc1ccnc(N2CCC(Cc3ccccc3Cl)(C(=O)O)CC2)n1 | 2.8% |
| O=C(c1ccco1)N1CCc2ncnc(NCc3ccccn3)c2CC1 | 5.61% |
| COCCN(Cc1cnn(C)c1)c1nc2c(s1)c(C)nn2C | -42.4% |
| O=C1CC[C@@H](C(=O)N2CCC(Cn3cc(C4CCCCC4)nn3)CC2)N1 | 8.02% |
| Cc1cc(C(F)(F)F)nc(CCNC(C)Cn2nc(C)cc2C)n1 (stereo unspecified) | 8.19% |
| O=C(Nc1ccc2c(c1)OCO2)N1CCCC1c1ccco1 (stereo unspecified) | -2.11% |
| Cc1cc(CN2CCc3nc(C)n(C)c(=O)c3CC2)[nH]n1 | -7.92% |
| CCCn1cnnc1CNCc1c[nH]nc1-c1ccc(F)cc1 | 2.69% |
| Cc1ccnc(CC(C)N(C)c2cc(CCN)nc(C)n2)c1 (stereo unspecified) | -48% |
| CN1CC2(CCCN(c3nc(N)nc4c3CCCC4)C2)OC1=O (stereo unspecified) | -0.519% |
| Clc1ccc2cccnc2c1CN1CCCCC1Cn1cncn1 (stereo unspecified) | 7.63% |
| C1CCCN(CC2CCCN(Cc3noc(C4CC4)n3)C2)CC1 (stereo unspecified) | -12.7% |

| SMILES | cytotoxicity at 10 µM |
| --- | --- |
| Cc1nn(C)c(C)c1C1CCCN1C(=O)c1ccc(CN(C)C)cc1 (stereo unspecified) | -7.79% |
| CCN1CCC(CNC(=O)NCc2cc(-c3ccc(C)cc3)no2)C1 (stereo unspecified) | -12.3% |
| O=C(NCCC(=O)N1CCCC1)c1nn(-c2ccccc2F)cc1O | -13.9% |
| O=C(O)c1cc(S(=O)(=O)Nc2ccc(Cl)cc2)cc2c1OCCO2 | 2.33% |
| Cc1ccc(CNC(=O)NCCCn2nc3ccccn3c2=O)s1 | -2.09% |
| CN(Cc1ccnc2ccccc12)C1CCS(=O)(=O)C1 (stereo unspecified) | 4.36% |
| Fc1ccc(Cc2cnc(C3CCCN3)cn2)cc1 (stereo unspecified) | -9.77% |
| O=C(NC1CC1)N1CCc2ccc(=O)n(Cc3cccnc3)c2CC1 | 0.995% |
| O=C(c1ncccn1)N1C[C@H]2CCC[C@@]2(COCc2cccnc2)C1 | 1.83% |
| Cc1cnc(N2CCO[C@@H]3CC(COCc4cccnc4)C[C@H]32)nc1 (stereo partly specified) | 3.93% |
| c1coc(CN2CCCn3c(nnc3Cn3cccc3)C2)c1 | -0.314% |
| COc1cccc(-c2noc(C3CCN(Cc4ccccc4C)C3)n2)c1 (stereo unspecified) | -6.88% |
| CO[C@@H]1CCN(Cc2ccoc2)[C@@H]2CN(Cc3ccco3)C[C@@H]21 | 8.1% |
| CC(C)CN1CCN(C)C2(CCN(c3nccs3)CC2)C1=O | -5.4% |
| Cc1ccc(CN2CCc3ncc(CNC(=O)C4CCC4)n3CC2)o1 | 8.71% |
| Cc1cccc(CN2CC3(CCN(Cc4ccoc4)CC3)OCC2=O)n1 | -3.18% |
| Cc1[nH]nc(CCC(=O)N2C[C@@H]3CC[C@H]2CN(C(=O)N(C)C)C3)c1C | 3.8% |
| CCNc1nc2cn(-c3ccc(OC(F)(F)F)cc3)c(=O)c-2c[nH]1 | 11.8% |
